According to ChEMBL document CHEMBL5724801, “EUbOPEN Chemogenomics Library - Multiplex” (2024):
Several values for one entry are separate records, joined by “and”; a condition that tells them apart may be missing. Equal entries are not always repeated.

Test system: HEK-293T
Test: Multiplex assay against HEK293T
Assay type: toxicity, cell-based
Details: human
How it was run: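 Live cells were stained at seeding with Hoechst33342, BioTracker Green Microtubule Cytoskeleton Dye, MitoTracker Red and Annexin V Alexa Fluor 680, then imaged on a CQ1 microscope at 37°C and 5% CO2 after compound addition. CellPathfinder machine-learning gating split cells into Hoechst high-intensity objects or normal cells. Normal cells were split into healthy, pyknosed or fragmented nuclei, and pyknosed cells into mitotic or apoptotic. Tubulin, mitochondrial-mass and membrane-permeability phenotypes are per cents of healthy-nucleus cells.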

[1] = 12 h, 1 µM, compound concentration 1 uM
[2] = 12 h, 10 µM, compound concentration 10 uM
[3] = 24 h, 1 µM, compound concentration 1 uM
[4] = 24 h, 10 µM, compound concentration 10 uM
[5] = 48 h, 1 µM, compound concentration 1 uM
[6] = 48 h, 10 µM, compound concentration 10 uM

COC[C@@H](CC(C)C)NC1=N/C(=C\c2ccc3ncsc3c2)C(=O)N1C
Population Apoptotic (%) [1]: 13.64% and 37.5%
Population Fragmented Nuclei (%) [1]: 6.45% and 8%
Population Healthy Nuclei (%) [1]: 58.06% and 23.43%
Population Hoechst High Intensity Objects (%) [1]: 0.8% and 0%
Population Membrane Permeable-Phenotype (%) [1]: 0.69% and 2.44%
Population Mitotic Cells (%) [1]: 86.36% and 62.5%
Population Normal (%) [1]: 99.2% and 100%
Population Pyknosed Nuclei (%) [1]: 35.48% and 68.57%
Population Tubulin-Different-Phenotype (%) [1]: 6.94% and 14.63%
Total Cell Count [1]: 250 and 175
Population Apoptotic (%) [2]: 25.51% and 35.09%
Population Fragmented Nuclei (%) [2]: 88.19% and 92.28%
Population Healthy Nuclei (%) [2]: 3.54% and 1.77%
Population Hoechst High Intensity Objects (%) [2]: 4.51% and 10.38%
Population Membrane Permeable-Phenotype (%) [2]: 0% and 5.88%
Population Mitochondria Different-Phenotype (%) [2]: 0%
Population Mitotic Cells (%) [2]: 74.49% and 64.91%
Population Normal (%) [2]: 95.49% and 89.62%
Population Pyknosed Nuclei (%) [2]: 8.27% and 5.95%
Population Tubulin-Different-Phenotype (%) [2]: 16.67% and 5.88%
Total Cell Count [2]: 1241 and 1069
Population Apoptotic (%) [3]: 46.3% and 34.07%
Population Fragmented Nuclei (%) [3]: 6.23% and 6.63%
Population Healthy Nuclei (%) [3]: 76.07% and 38.55%
Population Hoechst High Intensity Objects (%) [3]: 2.87% and 1.19%
Population Membrane Permeable-Phenotype (%) [3]: 0.43% and 1.56%
Population Mitochondria Different-Phenotype (%) [3]: 19.83% and 7.81%
Population Mitotic Cells (%) [3]: 53.7% and 65.93%
Population Normal (%) [3]: 97.13% and 98.81%
Population Tubulin-Different-Phenotype (%) [3]: 19.4% and 12.5%
Total Cell Count [3]: 314 and 168
Population Apoptotic (%) [4]: 41.88% and 34.04%
Population Fragmented Nuclei (%) [4]: 84.82% and 94.42%
Population Healthy Nuclei (%) [4]: 4.67% and 1.42%
Population Hoechst High Intensity Objects (%) [4]: 5.28% and 8.58%
Population Membrane Permeable-Phenotype (%) [4]: 9.62% and 0%
Population Mitochondria Different-Phenotype (%) [4]: 5.77% and 0%
Population Mitotic Cells (%) [4]: 58.12% and 65.96%
Population Normal (%) [4]: 94.72% and 91.42%
Population Pyknosed Nuclei (%) [4]: 10.51% and 4.16%
Population Tubulin-Different-Phenotype (%) [4]: 15.38% and 0%
Total Cell Count [4]: 1175 and 1236
Population Apoptotic (%) [5]: 43.33% and 39.58%
Population Fragmented Nuclei (%) [5]: 10.02% and 10.37%
Population Healthy Nuclei (%) [5]: 83.97% and 54.07%
Population Hoechst High Intensity Objects (%) [5]: 2.16% and 8.16%
Population Membrane Permeable-Phenotype (%) [5]: 3.34% and 1.37%
Population Mitochondria Different-Phenotype (%) [5]: 36.28% and 26.03%
Population Mitotic Cells (%) [5]: 56.67% and 60.42%
Population Normal (%) [5]: 97.84% and 91.84%
Population Fragmented Nuclei (%) [6]: 90.84% and 92.95%
Population Healthy Nuclei (%) [6]: 2.22% and 3.18%
Population Hoechst High Intensity Objects (%) [6]: 6.5% and 11.42%
Population Membrane Permeable-Phenotype (%) [6]: 6.67% and 0%
Population Mitochondria Different-Phenotype (%) [6]: 23.33% and 0%
Population Normal (%) [6]: 93.5% and 88.58%
Population Pyknosed Nuclei (%) [6]: 6.95% and 3.87%
Population Tubulin-Different-Phenotype (%) [6]: 10% and 2.38%
Total Cell Count [6]: 1447 and 1489

CN1CCN(c2cc(-c3ccccc3)nc(N)n2)CC1
Population Apoptotic (%) [1]: 40% and 34%
Population Fragmented Nuclei (%) [1]: 8% and 5%
Population Healthy Nuclei (%) [1]: 79% and 84%
Population Hoechst High Intensity Objects (%) [1]: 6%
Population Membrane Permeable-Phenotype (%) [1]: 0%
Population Mitochondria Different-Phenotype (%) [1]: 35% and 48%
Population Mitotic Cells (%) [1]: 60% and 65%
Population Normal (%) [1]: 93%
Population Pyknosed Nuclei (%) [1]: 11% and 10%
Population Tubulin-Different-Phenotype (%) [1]: 21% and 16%
Total Cell Count [1]: 383 and 354
Population Apoptotic (%) [2]: 23% and 36%
Population Fragmented Nuclei (%) [2]: 7% and 6%
Population Healthy Nuclei (%) [2]: 82% and 81%
Population Hoechst High Intensity Objects (%) [2]: 7% and 10%
Population Membrane Permeable-Phenotype (%) [2]: 0%
Population Mitochondria Different-Phenotype (%) [2]: 46% and 63%
Population Mitotic Cells (%) [2]: 76% and 63%
Population Normal (%) [2]: 92% and 89%
Population Pyknosed Nuclei (%) [2]: 9% and 12%
Population Tubulin-Different-Phenotype (%) [2]: 30% and 20%
Total Cell Count [2]: 416 and 296
Population Apoptotic (%) [3]: 20% and 36%
Population Fragmented Nuclei (%) [3]: 9%
Population Healthy Nuclei (%) [3]: 79% and 82%
Population Hoechst High Intensity Objects (%) [3]: 4%
Population Membrane Permeable-Phenotype (%) [3]: 1%
Population Mitochondria Different-Phenotype (%) [3]: 16% and 24%
Population Mitotic Cells (%) [3]: 79% and 63%
Population Normal (%) [3]: 95%
Population Pyknosed Nuclei (%) [3]: 11% and 8%
Population Tubulin-Different-Phenotype (%) [3]: 12% and 8%
Total Cell Count [3]: 488 and 480
Population Apoptotic (%) [4]: 44% and 34%
Population Fragmented Nuclei (%) [4]: 13% and 9%
Population Healthy Nuclei (%) [4]: 75% and 79%
Population Hoechst High Intensity Objects (%) [4]: 6% and 9%
Population Membrane Permeable-Phenotype (%) [4]: 0%
Population Mitochondria Different-Phenotype (%) [4]: 32% and 50%
Population Mitotic Cells (%) [4]: 55% and 65%
Population Normal (%) [4]: 93% and 90%
Population Pyknosed Nuclei (%) [4]: 11%
Population Tubulin-Different-Phenotype (%) [4]: 19% and 17%
Total Cell Count [4]: 577 and 378
Population Apoptotic (%) [5]: 23% and 14%
Population Fragmented Nuclei (%) [5]: 13%
Population Healthy Nuclei (%) [5]: 78% and 80%
Population Hoechst High Intensity Objects (%) [5]: 1% and 2%
Population Membrane Permeable-Phenotype (%) [5]: 1% and 0%
Population Mitochondria Different-Phenotype (%) [5]: 12% and 14%
Population Mitotic Cells (%) [5]: 76% and 85%
Population Normal (%) [5]: 98% and 97%
Population Pyknosed Nuclei (%) [5]: 7% and 6%
Population Tubulin-Different-Phenotype (%) [5]: 12% and 9%
Total Cell Count [5]: 745 and 804
Population Apoptotic (%) [6]: 16% and 27%
Population Fragmented Nuclei (%) [6]: 17% and 13%
Population Healthy Nuclei (%) [6]: 75% and 81%
Population Hoechst High Intensity Objects (%) [6]: 3%
Population Membrane Permeable-Phenotype (%) [6]: 0% and 1%
Population Mitochondria Different-Phenotype (%) [6]: 25% and 24%
Population Mitotic Cells (%) [6]: 83% and 72%
Population Normal (%) [6]: 96%
Population Pyknosed Nuclei (%) [6]: 6% and 4%
Population Tubulin-Different-Phenotype (%) [6]: 14% and 11%
Total Cell Count [6]: 861 and 645

COc1cc(/C=C(\C#N)C(=O)Nc2nnc(C(F)(F)F)s2)ccc1OCc1ccc(C(F)(F)F)cc1C(F)(F)F
Population Apoptotic (%) [1]: 10% and 12.9%
Population Fragmented Nuclei (%) [1]: 2.37% and 4.7%
Population Hoechst High Intensity Objects (%) [1]: 0.67% and 0%
Population Membrane Permeable-Phenotype (%) [1]: 0%
Population Mitochondria Different-Phenotype (%) [1]: 45.57% and 22.22%
Population Mitotic Cells (%) [1]: 90% and 87.1%
Population Normal (%) [1]: 99.33% and 100%
Population Pyknosed Nuclei (%) [1]: 44.07% and 83.22%
Total Cell Count [1]: 297 and 149
Population Apoptotic (%) [2]: 7.56% and 15.32%
Population Fragmented Nuclei (%) [2]: 3.37% and 4.96%
Population Hoechst High Intensity Objects (%) [2]: 0%
Population Membrane Permeable-Phenotype (%) [2]: 0%
Population Mitochondria Different-Phenotype (%) [2]: 33.93% and 13.04%
Population Mitotic Cells (%) [2]: 92.44% and 84.68%
Population Normal (%) [2]: 100%
Population Pyknosed Nuclei (%) [2]: 40.07% and 78.72%
Total Cell Count [2]: 297 and 141
Population Apoptotic (%) [3]: 13% and 14.66%
Population Fragmented Nuclei (%) [3]: 1.79% and 2.79%
Population Healthy Nuclei (%) [3]: 75.89% and 32.4%
Population Hoechst High Intensity Objects (%) [3]: 0.22% and 0%
Population Membrane Permeable-Phenotype (%) [3]: 1.18% and 0%
Population Mitochondria Different-Phenotype (%) [3]: 13.82% and 22.41%
Population Mitotic Cells (%) [3]: 87% and 85.34%
Population Normal (%) [3]: 99.78% and 100%
Population Pyknosed Nuclei (%) [3]: 22.32% and 64.8%
Population Tubulin-Different-Phenotype (%) [3]: 11.47% and 13.79%
Total Cell Count [3]: 449 and 179
Population Apoptotic (%) [4]: 11.22% and 19.54%
Population Fragmented Nuclei (%) [4]: 0.62% and 1.78%
Population Healthy Nuclei (%) [4]: 79% and 46.75%
Population Hoechst High Intensity Objects (%) [4]: 0% and 0.59%
Population Membrane Permeable-Phenotype (%) [4]: 0.79% and 1.27%
Population Mitotic Cells (%) [4]: 88.78% and 80.46%
Population Normal (%) [4]: 100% and 99.41%
Population Pyknosed Nuclei (%) [4]: 20.37% and 51.48%
Population Tubulin-Different-Phenotype (%) [4]: 9.47% and 5.06%
Total Cell Count [4]: 481 and 170
Population Apoptotic (%) [5]: 10.37% and 13.92%
Population Fragmented Nuclei (%) [5]: 1.93% and 3.61%
Population Healthy Nuclei (%) [5]: 85.65% and 55.67%
Population Hoechst High Intensity Objects (%) [5]: 0.09% and 1.52%
Population Membrane Permeable-Phenotype (%) [5]: 4.73% and 1.85%
Population Mitochondria Different-Phenotype (%) [5]: 13.1% and 24.07%
Population Mitotic Cells (%) [5]: 89.63% and 86.08%
Population Normal (%) [5]: 99.91% and 98.48%
Population Fragmented Nuclei (%) [6]: 1.97% and 2.88%
Population Healthy Nuclei (%) [6]: 88.86% and 79.5%
Population Hoechst High Intensity Objects (%) [6]: 0% and 2.11%
Population Membrane Permeable-Phenotype (%) [6]: 4.71% and 1.81%
Population Mitochondria Different-Phenotype (%) [6]: 9.16% and 21.72%
Population Mitotic Cells (%) [6]: 88.79% and 63.27%
Population Normal (%) [6]: 100% and 97.89%
Population Pyknosed Nuclei (%) [6]: 9.16% and 17.63%
